PP1 counter: PP1-alpha (human) inhibition in PP5 counter-screen; P62136; purified PP1alpha, OMFP fluorescence; inhibition, % at 6.7 µM; actives 0.9% (n = 320,000); AID 2235;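 active means inhibition above the mean inhibition of all tested compounds plus 3 SD, computed separately for each screening campaign, cut at about 15% in these data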
Target sequence (P62136 whole entry, looked up): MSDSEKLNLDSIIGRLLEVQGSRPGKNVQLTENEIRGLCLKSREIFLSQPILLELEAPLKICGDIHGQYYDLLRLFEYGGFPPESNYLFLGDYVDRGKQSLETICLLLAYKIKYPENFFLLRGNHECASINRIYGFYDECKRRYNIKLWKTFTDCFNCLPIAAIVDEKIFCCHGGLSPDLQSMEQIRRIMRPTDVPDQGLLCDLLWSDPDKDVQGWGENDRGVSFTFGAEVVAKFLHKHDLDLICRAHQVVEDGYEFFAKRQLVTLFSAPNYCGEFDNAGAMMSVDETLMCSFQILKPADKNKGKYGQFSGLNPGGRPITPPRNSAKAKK
proCasp7 act: counter-screen: procaspase-7 (human) activation; P55210; activation, % at 8.5 µM; recombinant procaspase-7, Ac-DEVD-pNA absorbance 405 nm; D23A/D198A/D206A triple mutant, cannot self-cleave; scale: DMSO 0, 5 µM enzyme 100; actives 0.093% (n = 330,000);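 active means percent activation above the screen-wide mean plus 3 SD, cut at about 25% in these data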
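signal = Epi-absorbance of released pNA at 405 nm, two timepoints | assay system = Uncleavable procaspase-7 mutant enzyme | reagent = Ac-DEVD-pNA substrate, 400 µM as added | times = 1 h enzyme–compound preincubation and 2 h substrate reaction, both 25 °C | benchmarks = low DMSO alone, high DMSO plus 5 µM PC-7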
procasp3 activ: activators of human procaspase-3. P42574. recombinant procaspase-3 D3A, Ac-DEVD-pNA absorbance 405 nm. activation, % at 8.5 µM. actives 0.11% (n = 330,000). AID 463141;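 active means activation above the mean of all tested compounds plus 3 SD, cut at about 21% in these data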;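 further: 0% = DMSO alone and 100% = DMSO wells spiked with extra 5 µM PC-3 D3A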
Target sequence (P42574 whole entry D9A/D28A/D175A): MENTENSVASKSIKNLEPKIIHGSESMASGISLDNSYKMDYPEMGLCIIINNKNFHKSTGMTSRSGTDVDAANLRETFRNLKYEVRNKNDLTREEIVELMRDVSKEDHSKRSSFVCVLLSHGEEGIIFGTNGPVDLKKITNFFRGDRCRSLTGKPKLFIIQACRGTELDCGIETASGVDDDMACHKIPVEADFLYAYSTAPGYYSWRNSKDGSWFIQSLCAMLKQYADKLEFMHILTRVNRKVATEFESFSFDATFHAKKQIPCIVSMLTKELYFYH
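Assay system: Autoprocessing-dead procaspase-3 D3A mutant enzyme; also added: Ac-DEVD-pNA; doses: one concentration, 8.5 µM nominal, 0.8% DMSO; times: 1 h compound preincubation, 2 h substrate hydrolysis at 25 °C; technique: 405 nm absorbance of p-nitroaniline, reads at 0 and 120 min; measure: % activation between DMSO and enzyme-spiked controls; repeats: single replicate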
PP5 primary: inhibitors of human protein phosphatase 5 (PP5); P53041; purified PP5c, OMFP substrate fluorescence; inhibition, % at 6.7 µM; actives 0.18% (n = 320,000); AID 1987;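 active means inhibition above the campaign's mean inhibition across all tested compounds plus 3 SD, cut at about 9.5% in these data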;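 further: 0% = DMSO only and 100% = 100 µM cantharidin control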
PP1 confirm: human PP1 phosphatase inhibition, confirmation. shares compounds with PP1 counter. purified PP1alpha, OMFP substrate fluorescence. inhibition, % at 6.7 µM. actives 52% (n = 1,900). AID 2358;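 active means mean PP1 inhibition above a set limit taken from the earlier primary screen, cut at about 15% in these data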
PP5 inh counter: PP5 phosphatase inhibition, counter-screen for PP1 inhibitors. shares compounds with PP1 counter. purified PP5c, OMFP fluorescence. inhibition, % at 6.7 µM. actives 4% (n = 1,900). AID 2360;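 active means mean PP5 inhibition over triplicate wells above about 9.5% taken from the earlier PP1 screen, limit read from the data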
The depositor's hits bear a star; nt = not tested or not shown. The list is not random: actives were taken first. Their share in the collection is about 1.2%.

SMILES	PP1 counter	proCasp7 act	procasp3 activ	PP5 primary	PP1 confirm	PP5 inh counter
CCN(CC)c1ccc(NC(=O)CSc2nc3nc(C)cc(C)c3c(=O)[nH]2)cc1	0	-4	-8	1	nt	nt
NC(=O)CC(NC(=O)Cc1cccc2ccccc12)c1ccc(N2CCc3ccccc3C2)c([N+](=O)[O-])c1 (stereo unspecified)	18*	-1	2	1	17*	-1
O=C(Nc1ccccc1N1CCN(C(=O)c2ccc(Cl)cc2)CC1)c1cc(Br)ccc1Cl	18*	-7	-13	0	9	-3
COc1cc2c(cc1OC)C(C)N(C(=O)c1cc3c(s1)-c1c(C)cccc1OC3)CC2 (stereo unspecified)	1	22	9	3	nt	nt
COc1cccc(-c2nnc(NC(=O)c3ccc(Cl)s3)o2)c1	22*	2	15	-1	25*	-5
CC1(C)CCN2CCC(C)(C)c3c(O)ccc1c32	18*	-6	-4	0	-1	7
CCN(CCCNC(=O)CCn1c(=S)[nH]c2cc3c(cc2c1=O)OCO3)c1cccc(C)c1	-5	12	12	-1	nt	nt
CN(C)/C=C1/C(=O)N(c2ccc([N+](=O)[O-])cc2)N=C1c1ccccc1	20*	1	6	2	11	2
CCN1CCN(c2ccc(NC(=O)COc3ccccc3Cl)cc2)CC1	-8	3	0	1	nt	nt
CC1CCCC(C)N1C(=O)COC(=O)c1cc(F)c(F)cc1Cl (stereo unspecified)	nt	2	-2	nt	nt	nt
CN(C)C(CNC(=O)c1ccc(NC(=O)CC#N)cc1)c1ccccc1 (stereo unspecified)	2	9	1	0	nt	nt
CCCCn1c(-c2ccccc2C)nc2cc3[nH]c(=O)c(C(C)C)nc3cc21	4	-5	-2	3	nt	nt
CN(C)CCSc1nc2cc(S(=O)(=O)N3CCCCC3)ccc2o1	nt	9	-4	nt	nt	nt
COc1ccc(C2=NN(C(=O)CCCC(=O)O)C(c3cn(-c4ccccc4)nc3-c3ccccc3)C2)cc1 (stereo unspecified)	29*	15	-3	1	18*	-5
COC(=O)CSc1nc2ccc(NC(=O)CSc3nnnn3Cc3ccccc3)cc2s1	0	-4	0	0	nt	nt
COc1cc(/C=C2/SC(=S)NC2=O)ccc1OS(=O)(=O)c1ccc(C)cc1	26*	-7	-5	4	31*	2
CC(C)C[C@H](NC(=O)c1nc[nH]c1C(=O)N1CCNCC1)C(=O)OCc1ccccc1	1	5	0	2	nt	nt
COc1ccc(-n2nc3c(c2NC(=O)c2cc4ccccc4o2)CS(=O)(=O)C3)cc1	-4	-5	2	4	nt	nt
Cc1c(Cl)cccc1NS(=O)(=O)c1ccc2c(c1)C1C=CCC1C(c1ccc(C(=O)O)cc1)N2 (stereo unspecified)	25*	-6	-1	1	18*	1
O=c1c2ccccc2nc(SCc2ccc([N+](=O)[O-])cc2)n1-c1ccccc1	5	0	3	0	nt	nt
O=[N+]([O-])c1cc(/C=N/Nc2nc3ccccc3[nH]2)c(O)cc1O	18*	5	-6	1	31*	0
COCc1nnc(NC(=O)c2ccc(S(=O)(=O)N(C)c3ccccc3)cc2)o1	22*	-9	5	3	6	-3
CCC1CCCCN1S(=O)(=O)c1ccc(C(=O)Nc2nnc(C3CC3)o2)cc1 (stereo unspecified)	23*	-5	-3	2	26*	-2
C#CCOCCOCCOCCNc1nc(N2CCN(C(=O)CCCCCCCCCCNC(=O)Cn3cc(CCCCCN)nn3)CC2)nc(N2CCN(C(=O)CCCCCCCCCCNC(=O)[C@@H](CCSC)n3cc(CCO)nn3)CC2)n1	36*	6	-2	1	41*	0
Cc1cc(-c2cn3ccccc3n2)c(C)n1-c1ccccc1	12	-12	-11	0	nt	nt
SMILES	PP1 counter	proCasp7 act	procasp3 activ	PP5 primary	PP1 confirm	PP5 inh counter
COc1ccc(C(C[N+](=O)[O-])c2c(C)cc3ccccn23)cc1 (stereo unspecified)	14	-4	1	3	nt	nt
C=Cc1c(C)c2cc3[nH]c(cc4nc(cc5nc(cc1[nH]2)C(C)=C5CCC(=O)O)C(CCC(=O)O)=C4C)c(C)c3C=C	61*	-8	5	5	41*	4
CCCCN(C)S(=O)(=O)c1ccc(C(=O)Nc2nnc(-c3cccs3)o2)cc1	33*	1	0	5	20*	0
CC(=O)c1cccc(N2C(=NC(=O)C3CCCCC3)SC3CS(=O)(=O)CC32)c1 (stereo unspecified)	-3	7	2	-2	nt	nt
CC1CC(C)CN(S(=O)(=O)c2ccc(C(=O)Nc3nnc(C4CC4)o3)cc2)C1 (stereo unspecified)	19*	5	0	2	27*	-2
O=C(CCN1C(=O)C2CCCCC2C1=O)N1CCN(S(=O)(=O)c2ccccc2)CC1 (stereo unspecified)	33*	5	-4	2	-2	-1
CCOc1ccc(S(=O)(=O)NCCC(=O)N2CC(C)CC(C)C2)cc1 (stereo unspecified)	79*	6	3	-1	-6	-5
Cc1ccc(C(=O)Nc2nc(-c3ccccn3)cs2)cc1S(=O)(=O)N1CCOCC1	31*	-22	-10	7	35*	-1
CCOC(=O)c1c(C)[nH]c(C(=O)OC(C)C(=O)NC2CCCCC2C)c1C (stereo unspecified)	1	-3	11	-1	nt	nt
c1coc(CSSCc2ccco2)c1	-4	-7	0	0	nt	nt
O=C(Nc1ccccc1-c1ccccc1)c1ccccc1	-3	8	0	5	nt	nt
COc1cnc(-c2ccccn2)nc1NC(C)C	4	3	-8	1	nt	nt
Cc1ccc(NC(=O)c2ccccc2N2C(=O)C3C4C=CC(C5CC45)C3C2=O)cc1C (stereo unspecified)	-1	3	2	0	nt	nt
O=C(Nc1nnc(-c2ccc3c(c2)CCCC3)o1)c1ccccc1	23*	4	4	0	28*	0
COc1cc(NC(=O)c2cc(S(=O)(=O)N3CCCCC3)c[nH]2)cc(OC)c1	18*	1	-12	-2	12	-4
COc1ccc(-c2nc3cnccn3c2NCc2ccccc2)cc1SC1CCCCC1	11	-7	-2	3	nt	nt
COc1cnc(-c2ccccn2)nc1Oc1ccc(Cl)c2ccccc12	50*	-1	5	7	43*	1
Oc1c(CN2CCN(c3ccccc3)CC2)cc(Br)c2cccnc12	29*	9	2	5	32*	-3
O=C(NNC(=S)Nc1ccc(Cl)c(Cl)c1)c1ccccn1	21*	-11	-3	-1	24*	1
CCOc1cccc(/C=C/c2ccc3cccc(O)c3n2)c1OC	21*	9	-9	2	15*	-2
C#CCn1c(=NC(=O)c2sc3ccccc3c2Cl)sc2cc(S(N)(=O)=O)ccc21	28*	-1	-11	0	34*	-5

High-throughput results (PubChem BioAssay)
